Measurements collected from several papers.
Lines come from different studies, so protocols differ.
Organism: Enterococcus faecalis
Read-out: microbial growth

C/C=C(\C)c1cc(OC(=O)c2c(O)c(C)c(O)c(Cl)c2/C(C)=C/C)c(C)c(O)c1C(=O)O
MIC (broth dilution; ATCC29212): 64 µg/mL

CCn1cc(C(=O)O)c(=O)c2cc(F)c(N3CCNCC3)cc21
MIC (broth dilution; NCTC12697): 4 µM

CC(C)Oc1c(NC(=O)c2ccc(NC(=O)[C@H](CC(N)=O)NC(=O)c3ccc(NC(=O)c4ccc(C#N)s4)cc3)cc2)ccc(C(=O)Nc2ccc(C(=O)O)cc2)c1O
MIC (ATCC29212): 0.25 µg/mL

Clc1ccc(-c2nc3ccccc3[nH]2)cc1Cl
MIC (broth dilution; ATCC29212): 32 µg/mL

C/C=C(\C)c1cc(OC(=O)c2c(C)c(Cl)c(O)c(Cl)c2O)c(C)c(O)c1C(=O)O
MIC (broth dilution; ATCC29212): > 64 µg/mL

Cc1ccc(C)n1-c1ccc(-c2nnc(-c3ccc(Br)cc3)[nH]2)cc1
MIC (broth dilution; ATCC14506; 18 h): 8 µg/mL

CC(C)Oc1c(NC(=O)c2ccc(NC(=O)[C@H](CC(N)=O)NC(=O)c3ccc(NC(=O)c4ccc(C#N)cn4)cc3)cc2)ccc(C(=O)Nc2ccc(C(=O)O)cc2)c1O
MIC (ATCC29212): 0.125 µg/mL

Clc1ccc(Cn2c(-c3ccc(Cl)cc3)nc3ccccc32)cc1
MIC (broth dilution; ATCC29212): 16 µg/mL

O=C(Nc1ccc2c(c1)OC(F)(F)O2)Nc1ccc(Cl)c(C(F)(F)F)c1
MIC: 3 µM

Cc1ccc(C)n1-c1ccc(-c2nnco2)cc1
MIC (broth dilution; ATCC14506; 18 h): 2 µg/mL

Cc1ccc2nc(-c3cccc(O)c3)[nH]c2c1
MIC (broth dilution; ATCC29212): 64 µg/mL

CO[C@@H](C(N)=O)[C@H](NC(=O)c1ccc(NC(=O)c2ccc(C#N)cc2)cc1)C(=O)Nc1ccc(C(=O)Nc2ccc(C(=O)Nc3ccc(C(=O)O)cc3)c(O)c2OC(C)C)cc1
MIC (ATCC29212): 0.125 µg/mL

Cc1ccc(C)n1-c1ccc(-c2nnc(-c3cccc([N+](=O)[O-])c3)[nH]2)cc1
MIC (broth dilution; ATCC14506; 18 h): 31.2 µg/mL

CN[C@H](CC(C)C)C(=O)N[C@H]1C(=O)N[C@@H](CC(N)=O)C(=O)N[C@H]2C(=O)N[C@H]3C(=O)N[C@H](C(=O)N[C@H](C(=O)O)c4cc(O)cc(O)c4-c4cc3ccc4O)[C@H](O)c3ccc(c(Cl)c3)Oc3cc2cc(c3O[C@@H]2O[C@H](CO)[C@@H](O)[C@H](O)[C@H]2O[C@H]2C[C@](C)(N)[C@H](O)[C@H](C)O2)Oc2ccc(cc2Cl)[C@H]1O
MIC (broth dilution; ATCC29212): 2 µg/mL

COc1cccc(-c2nc3ccccc3n2Cc2ccccc2)c1
MIC (broth dilution; ATCC29212): 64 µg/mL

Cc1ccc(C)n1-c1ccc(-c2nnc(-c3ccccc3Cl)[nH]2)cc1
MIC (broth dilution; ATCC14506; 18 h): 16 µg/mL

Cc1ccc2nc(-c3c4ccccc4cc4ccccc34)[nH]c2c1
MIC (broth dilution; ATCC29212): 64 µg/mL

Cc1ccc(C)n1-c1ccc(-c2nnc(-c3ccccc3[N+](=O)[O-])[nH]2)cc1
MIC (broth dilution; ATCC14506; 18 h): 31.2 µg/mL

COc1ccc(-c2nc3ccc(C)cc3[nH]2)cc1OC
MIC (broth dilution; ATCC29212): 128 µg/mL

Cc1cc(=O)[nH]n1C(=O)c1ccc(-n2c(C)ccc2C)cc1
MIC (broth dilution; ATCC14506; 18 h): 125 µg/mL
